Experimental data reported in ChEMBL document CHEMBL1154358, “Xanalteric acids I and II and related phenolic compounds from an endophytic Alternaria sp. isolated from the mangrove plant Sonneratia alba” (J Nat Prod, 2009).
In brackets after ≈: the same amount, converted by molar mass. Activity calls are given as the source filed them.

Key:
[1] = Cytotoxicity against mouse L5178Y cells assessed as cell viability at 10 ug/ml after 24 hrs by MTT assay; type: cell-based; details: read-out: Activity
Outline: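 Mouse lymphoma L5178Y cells; viability read by MTT tetrazolium microculture assay. Run as three independent experiments, each in triplicate. Medium with 0.1% (v/v) EtOH served as the negative control in every experiment.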

Staphylococcus aureus = assay: Antibacterial activity against methicillin-resistant Staphylococcus aureus by broth dilution method; type: functional
Outline: (§1)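 Dilution assay following EUCAST criteria against multidrug-resistant bacterial or fungal strains. Compounds were tested from 250 down to 0.48 μg/mL. MIC was taken as the lowest concentration at which bacterial or fungal growth was inhibited.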

Escherichia coli = assay: Antibacterial activity against multidrug-resistant Escherichia coli by broth dilution method; type: functional, organism-based; outline: as §1
Klebsiella pneumoniae = assay: Antibacterial activity against multidrug-resistant Klebsiella pneumoniae by broth dilution method; type: functional, organism-based; outline: as §1
Pseudomonas aeruginosa = assay: Antibacterial activity against multidrug-resistant Pseudomonas aeruginosa by broth dilution method; type: functional, organism-based; outline: as §1
Acinetobacter baumannii = assay: Antibacterial activity against multidrug-resistant Acinetobacter baumannii by broth dilution method; type: functional, organism-based
Pichia kudriavzevii = assay: Antifungal activity against multidrug-resistant Candida krusei by broth dilution method; type: functional, organism-based; outline: as §1
Aspergillus fumigatus = assay: Antifungal activity against multidrug-resistant Aspergillus fumigatus by broth dilution method; type: functional, organism-based; outline: as §1
Streptococcus pneumoniae = assay: Antibacterial activity against multidrug-resistant Streptococcus pneumoniae by broth dilution method; type: functional; outline: as §1
Enterococcus faecium = assay: Antibacterial activity against multidrug-resistant Enterococcus faecium by broth dilution method; type: functional; outline: as §1
Enterobacter cloacae = assay: Antibacterial activity against multidrug-resistant Enterobacter cloacae by broth dilution method; type: functional; outline: as §1
Aspergillus ficuum = assay: Antifungal activity against multidrug-resistant Aspergillus ficuum by broth dilution method; type: functional
Candida albicans = assay: Antifungal activity against multidrug-resistant Candida albicans by broth dilution method; type: functional; outline: as §1

O=C1C=Cc2c3c4c(c(O)ccc4c4ccc(O)c1c24)OC(O)(C(=O)O)C3 (centres undefined) [XANALTERIC ACID II]
viability at 24 h, 10 ug/ml [1]: 87.5% | MIC (Staphylococcus aureus): 250 µg/mL (≈ 686 µM) | Activity (Escherichia coli): inactive | Activity (Klebsiella pneumoniae): inactive | Activity (Pseudomonas aeruginosa): inactive | Activity (Acinetobacter baumannii): inactive | Activity (Pichia kudriavzevii): inactive | Activity (Aspergillus fumigatus): inactive

COc1c(CC(C)O)c2c3c(CC(C)O)c(C(=O)O)oc4c(O)cc5c(c6c(cc(O)c(c1=O)c62)OCO5)c43 (centres undefined)
Activity (Staphylococcus aureus): inactive | Activity (Streptococcus pneumoniae): inactive | Activity (Enterococcus faecium): inactive | Activity (Enterobacter cloacae): inactive | Activity (Aspergillus ficuum): inactive | Activity (Candida albicans): inactive | Activity (Escherichia coli): inactive | Activity (Klebsiella pneumoniae): inactive | Activity (Pseudomonas aeruginosa): inactive | Activity (Acinetobacter baumannii): inactive | Activity (Pichia kudriavzevii): inactive | Activity (Aspergillus fumigatus): inactive

COc1cc(O)c2c(c1)C1C[C@H](O)[C@@H](O)C[C@@]1(C)OC2=O (some centres undefined)
Activity (Staphylococcus aureus): inactive | Activity (Streptococcus pneumoniae): inactive | Activity (Enterococcus faecium): inactive | Activity (Enterobacter cloacae): inactive | Activity (Aspergillus ficuum): inactive | Activity (Candida albicans): inactive | Activity (Escherichia coli): inactive | Activity (Klebsiella pneumoniae): inactive | Activity (Pseudomonas aeruginosa): inactive | Activity (Acinetobacter baumannii): inactive | Activity (Pichia kudriavzevii): inactive | Activity (Aspergillus fumigatus): inactive

COc1c(CC(C)O)c2c3c(CC(C)O)c(OC)c(=O)c4c(O)cc5c(c6c(cc(O)c(c1=O)c62)OCO5)c43 (centres undefined)
Activity (Staphylococcus aureus): inactive | Activity (Streptococcus pneumoniae): inactive | Activity (Enterococcus faecium): inactive | Activity (Enterobacter cloacae): inactive | Activity (Aspergillus ficuum): inactive | Activity (Candida albicans): inactive | Activity (Escherichia coli): inactive | Activity (Klebsiella pneumoniae): inactive | Activity (Pseudomonas aeruginosa): inactive | Activity (Acinetobacter baumannii): inactive | Activity (Pichia kudriavzevii): inactive | Activity (Aspergillus fumigatus): inactive

O=C1C[C@@H](O)[C@@H]2c3ccc(O)c4c3[C@@H](c3ccc(O)c1c32)[C@H](O)CC4=O
Activity (Staphylococcus aureus): inactive | Activity (Streptococcus pneumoniae): inactive | Activity (Enterococcus faecium): inactive | Activity (Enterobacter cloacae): inactive | Activity (Aspergillus ficuum): inactive | Activity (Candida albicans): inactive | Activity (Escherichia coli): inactive | Activity (Klebsiella pneumoniae): inactive | Activity (Pseudomonas aeruginosa): inactive | Activity (Acinetobacter baumannii): inactive | Activity (Pichia kudriavzevii): inactive | Activity (Aspergillus fumigatus): inactive

COc1cc(O)c(C(=O)O)c(-c2c(C)cc(C(=O)O)oc2=O)c1 [ALTERNARIAN ACID]
viability at 24 h, 10 ug/ml [1]: 99.2% | Activity (Staphylococcus aureus): inactive | Activity (Streptococcus pneumoniae): inactive | Activity (Enterococcus faecium): inactive | Activity (Enterobacter cloacae): inactive | Activity (Aspergillus ficuum): inactive | Activity (Candida albicans): inactive | Activity (Escherichia coli): inactive | Activity (Klebsiella pneumoniae): inactive | Activity (Pseudomonas aeruginosa): inactive | Activity (Acinetobacter baumannii): inactive | Activity (Pichia kudriavzevii): inactive | Activity (Aspergillus fumigatus): inactive

O=C1C[C@@H](O)[C@H]2c3c(ccc(O)c31)-c1ccc(O)c3c1[C@]2(O)C=CC3=O
Activity (Staphylococcus aureus): inactive | Activity (Streptococcus pneumoniae): inactive | Activity (Enterococcus faecium): inactive | Activity (Enterobacter cloacae): inactive | Activity (Aspergillus ficuum): inactive | Activity (Candida albicans): inactive | Activity (Escherichia coli): inactive | Activity (Klebsiella pneumoniae): inactive | Activity (Pseudomonas aeruginosa): inactive | Activity (Acinetobacter baumannii): inactive | Activity (Pichia kudriavzevii): inactive | Activity (Aspergillus fumigatus): inactive

Cc1cc(O)cc2oc(=O)c3c(O)cc(O)cc3c12
Activity (Staphylococcus aureus): inactive | Activity (Streptococcus pneumoniae): inactive | Activity (Enterococcus faecium): inactive | Activity (Enterobacter cloacae): inactive | Activity (Aspergillus ficuum): inactive | Activity (Candida albicans): inactive | MIC (Escherichia coli): inactive | MIC (Klebsiella pneumoniae): inactive | MIC (Pseudomonas aeruginosa): inactive | MIC (Acinetobacter baumannii): inactive | MIC (Pichia kudriavzevii): inactive | MIC (Aspergillus fumigatus): inactive

COc1cc(O)c2c(=O)oc3cc(O)cc(C)c3c2c1
Activity (Staphylococcus aureus): inactive | Activity (Streptococcus pneumoniae): inactive | Activity (Enterococcus faecium): inactive | Activity (Enterobacter cloacae): inactive | Activity (Aspergillus ficuum): inactive | Activity (Candida albicans): inactive | Activity (Escherichia coli): inactive | Activity (Klebsiella pneumoniae): inactive | Activity (Pseudomonas aeruginosa): inactive | Activity (Acinetobacter baumannii): inactive | Activity (Pichia kudriavzevii): inactive | Activity (Aspergillus fumigatus): inactive

COc1cc(O)c2c(c1)C1=C[C@H](O)[C@@H](O)C[C@]1(C)OC2=O
Activity (Staphylococcus aureus): inactive | Activity (Streptococcus pneumoniae): inactive | Activity (Enterococcus faecium): inactive | Activity (Enterobacter cloacae): inactive | Activity (Aspergillus ficuum): inactive | Activity (Candida albicans): inactive | Activity (Escherichia coli): inactive | Activity (Klebsiella pneumoniae): inactive | Activity (Pseudomonas aeruginosa): inactive | Activity (Acinetobacter baumannii): inactive | Activity (Pichia kudriavzevii): inactive | Activity (Aspergillus fumigatus): inactive

COc1cc(O)c(C(=O)O)c(-c2cc(O)c(O)cc2C)c1 [ALTENUSIN]
MIC (Staphylococcus aureus): 31.2 µg/mL (≈ 108 µM) | MIC (Streptococcus pneumoniae): 31.2 µg/mL (≈ 108 µM) | MIC (Enterococcus faecium): 62.5 µg/mL (≈ 215 µM) | MIC (Enterobacter cloacae): 125 µg/mL (≈ 431 µM) | MIC (Aspergillus ficuum): 62.5 µg/mL | MIC (Candida albicans): 125 µg/mL (≈ 431 µM) | Activity (Escherichia coli): inactive | Activity (Klebsiella pneumoniae): inactive | Activity (Pseudomonas aeruginosa): inactive | Activity (Acinetobacter baumannii): inactive | Activity (Pichia kudriavzevii): inactive | Activity (Aspergillus fumigatus): inactive

O=C1C=Cc2c3c4c(c(O)ccc4c4ccc(O)c1c24)OC(C(=O)O)C3O (centres undefined) [XANALTERIC ACID I]
viability at 24 h, 10 ug/ml [1]: 45% | MIC (Staphylococcus aureus): 125 µg/mL (≈ 343 µM) | Activity (Escherichia coli): inactive | Activity (Klebsiella pneumoniae): inactive | Activity (Pseudomonas aeruginosa): inactive | Activity (Acinetobacter baumannii): inactive | Activity (Pichia kudriavzevii): inactive | Activity (Aspergillus fumigatus): inactive

O=C1C[C@H](O)[C@@H]2c3c(ccc(O)c31)-c1ccc(O)c3c1[C@@]2(O)CCC3=O
Activity (Staphylococcus aureus): inactive | Activity (Streptococcus pneumoniae): inactive | Activity (Enterococcus faecium): inactive | Activity (Enterobacter cloacae): inactive | Activity (Aspergillus ficuum): inactive | Activity (Candida albicans): inactive | Activity (Escherichia coli): inactive | Activity (Klebsiella pneumoniae): inactive | Activity (Pseudomonas aeruginosa): inactive | Activity (Acinetobacter baumannii): inactive | Activity (Pichia kudriavzevii): inactive | Activity (Aspergillus fumigatus): inactive
